From PubChem
APP transl inh: APP translation inhibition | SH-SY5Y APP 5'UTR-luciferase reporter, luminescence | inhibition, % at 2 µM | 0.82% of 190,000 active;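 active means inhibition above a set limit, derived from the sample mean plus 3 SD, cut at about 45% in these data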
MT stabilizer: microtubule stabilization, imaging screen; HeLa tubulin immunostaining HCS, 24 h; share of cells brighter than vehicle mean+2SD; % tubulin-high responders, % at 10 µM; 0.83% of 200,000 active; AID 2205;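 active means plate Z-score above 3 for both tubulin-high and condensed-nucleus cell shares, with cell loss under 80%, at 10 µM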;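 further: anti alpha tubulin signal scored within the nucleus-defined area of each cell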
IEC-6 tox: counter-screen for KLF5 inhibitors: cytotoxicity in IEC-6 cells; inhibition, % at 5 µM; IEC-6 cytotoxicity, luminescence viability; 0.78% of 290,000 active;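 further: 0% = plate median of test compound wells and 100% = cytotoxic reference compound wells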
b-catenin transl: modulators of beta-catenin nuclear translocation | HeLa beta-catenin nuclear translocation, immunofluorescence imaging | nuclear translocation activity, % at 5 µM | 0.3% of 190,000 active;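 active means nuclear translocation activity above 50% at 5 µM, with a well cell count of 50 or more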;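 further: per-cell ratio of nuclear to cytoplasmic median beta-catenin stain intensity; plate controls were DMSO negative control for no effect and GSK-3 inhibitor IX positive control for full effect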
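Test system: human HeLa cells, endogenous beta-catenin. Times: 24 h compound exposure, 37°C. Measured by: beta-catenin immunofluorescence imaging with DAPI.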
Ba/F3 V617F tox: loss of viability in JAK2V617F-driven Ba/F3 cells; Ba/F3 EpoR-JAK2V617F viability, ATP luminescence; inhibition, % at 5.6 µM; 1.1% of 220,000 active; AID 1446;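 active means inhibition above the campaign mean plus 3 SD over all tested compounds, cut at about 24% in these data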;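 further: cytokine-independent growth of Ba/F3 cells driven by EpoR plus mutant JAK2; 0% = DMSO-treated cells and 100% = JAK inhibitor I control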
BaF3 parental: parental Ba/F3 viability inhibition as JAK2V617F counter-screen | CellTiter-Glo ATP luminescence | inhibition, % at 5.6 µM | 1.1% of 220,000 active | AID 1486;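 active means inhibition above a per-campaign cutoff, the mean inhibition of all tested compounds plus 3 SD, cut at about 27% in these data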;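 further: 0% = DMSO wells and 100% = JAK Inhibitor I control wells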
IEC-6 tox confirm: IEC-6 cytotoxicity, confirmation assay | shares compounds with IEC-6 tox | IEC-6 rat intestinal epithelial viability, luminescence | inhibition, % at 5 µM | 63% of 1,900 active;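 further: 0% = vehicle and 100% = reference cytotoxic drug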
An asterisk follows results filed as active; · = no result given. Shown are actives, neighbours in structure and some others; about 2.2% of the full set was active somewhere. Unless noted, no stated cut-off is given here; in the data, active means inhibition above about 22%; inactive means the rest.

SMILES | APP transl inh | MT stabilizer | IEC-6 tox | b-catenin transl | Ba/F3 V617F tox | BaF3 parental | IEC-6 tox confirm
Nc1cccnc1S(=O)(=O)c1ccccc1 | · | · | -2 | · | · | · | ·
O=C(Nc1ccccc1SCC1CSc2nc3ccccc3c(=O)n21)c1ccccc1 (stereo not given) | -5 | 0 | 50* | -4 | -1 | 4 | 32*
Cc1ccc(/C=C/c2ccc(N(C)C)cc2)[n+](C)c1 | · | · | 32* | · | · | · | 26*
Nc1c(C(=O)NC2CC2)c2nc3ccccc3nc2n1-c1ccc2c(c1)OCO2 | -4 | 2 | -1 | -5 | -1 | 3 | ·
CC(=O)c1ccc(NC(=S)Nc2cccc3ccccc23)cc1 | · | · | 63* | · | · | · | 6
Cc1cccc(Cn2c(NCCO)nc3c2c(=O)n(C)c(=O)n3C)c1 | -9 | 2 | -1 | 2 | 9 | 22 | ·
Cc1ccccc1NS(=O)(=O)c1ccc(N2CCCC2=O)cc1 | 74* | 37* | 55* | 100* | 85* | 72* | 44*
COc1cccc(-c2nnc3sc(-c4ccccc4)nn23)c1 | -39 | 5 | 0 | -9 | -3 | 5 | ·
CCCCNc1cc(C)nc(NCc2ccccc2)n1 | -12 | 10* | 23* | 38 | 50* | 45* | 2
C=C(C)CNC(=O)c1ccc(OC2CCN(S(=O)(=O)N(C)C)CC2)cc1 | 5 | 2 | -6 | -3 | 0 | 4 | ·
COc1ccc(OC)c(Nc2c3c(nc4ccccc24)CCC3)c1 | · | · | 85* | · | · | · | 58*
CSc1nnc2c3ccccc3n(CCc3ccccc3)c2n1 | 22 | 2 | 46* | -8 | -1 | 2 | 42*
O=C(Nc1nc2ccccc2[nH]1)c1ccccc1F | 1 | 3 | 43* | -2 | 50* | 46* | 57*
O=C(COC(=O)/C=C/c1ccccc1)Nc1cc(C(F)(F)F)ccc1N1CCOCC1 | -12 | 3 | -1 | 2 | -1 | 2 | ·
CC(=O)N(/N=C/c1ccc([N+](=O)[O-])o1)c1nc2ccccc2c(=O)n1-c1ccccc1 | · | · | 55* | 2 | 5 | 4 | 8
Cc1ccc2c(C)c(C(=O)N(Cc3ccccc3)C3CCS(=O)(=O)C3)oc2c1 (stereo not given) | · | · | 5 | · | · | · | ·
C/C(=N\Nc1nc(C)cc(-c2ccccc2)n1)c1ccccc1 | · | · | 26* | · | · | · | 8
COc1ccc(CC(=O)NCc2ccccc2)cc1 | · | · | 50* | · | · | · | 37*
Cc1nnc(N/N=C/c2ccc(-c3ccccc3F)o2)n1N | -36 | 3 | 102* | -2 | 5 | 8 | 5
COC(=O)c1ccc(CSc2nnc(Nc3ccc(OC)cc3)s2)o1 | 26 | 3 | 4 | 1 | -1 | 3 | ·
Cc1ccc(CNC(=O)Cc2ccc(Br)cc2)cc1 | · | · | 12 | · | · | · | ·
COc1cccc(OCc2cc(/C=N/Nc3ccc(C(=O)O)cc3)ccc2OC)c1 | · | · | 28* | 0 | 9 | -3 | 55*
Cc1ccc(NC(=O)Cc2nn(C)c(=O)c3ccccc23)cc1F | 8 | 1 | 4 | -2 | -1 | 5 | ·
CN(C)c1nnnn1-c1ccc(Cl)cc1Cl | -3 | 6 | -2 | 2 | 4 | 3 | ·
COc1ccc(OC)c(Nc2cc(C)c3ccccc3n2)c1 | · | · | 2 | · | · | · | ·
SMILES | APP transl inh | MT stabilizer | IEC-6 tox | b-catenin transl | Ba/F3 V617F tox | BaF3 parental | IEC-6 tox confirm
CC(=O)N(C1=C(Cl)C(=O)c2ccccc2C1=O)C1CCCCC1 | · | · | 25* | 3 | 2 | -5 | 8
Cc1cc(Nc2ccccc2)nc(NCc2ccccc2)n1 | 2 | 11 | 13 | -1 | 9 | 16 | ·
O=C(NNC(=O)c1ccc(O)cc1O)c1ccc(-c2ccccc2)cc1 | · | · | 24* | · | · | · | 1
Cc1cc(C)n(CCC(=O)Nc2ccc(-c3ccno3)cc2)n1 | · | · | 2 | · | · | · | ·
COc1cc2ncnc(NCc3ccccc3C)c2cc1OC | -4 | 1 | 25* | 0 | -3 | 5 | 36*
O=C(c1c(Cl)nc2sccn12)N1CCN(c2cccc(Cl)c2)CC1 | 94* | 19* | 63* | 112* | 78* | 76* | 44*
COc1cccc(NC(=O)Nc2nc(-c3ccc(OC)c(OC)c3)cs2)c1 | · | · | 24* | · | · | · | 15
C=CCSc1nc(=O)n2ccc(C)cc2n1 | -1 | 2 | 6 | · | -2 | 4 | ·
Cc1occc1C(=O)N/N=C/c1ccc(-c2ccccc2)cc1 | · | · | 28* | · | · | · | 31*
COc1ccc(/C=C/C(=O)c2cc(F)ccc2OC(=O)c2ccccc2)cc1OC | 90* | 14 | 46* | · | 0 | 1 | 37*
Cc1[nH]c2ccccc2c1/C=N/NC(=O)c1cc(-c2ccncc2)nc2ccccc12 | · | · | 40* | · | · | · | 54*
O=C(c1cc(C(=O)N2CCCC2)cc([N+](=O)[O-])c1)N1CCCC1 | · | · | 0 | · | · | · | ·
CCc1nnc(NC(=O)c2ccc(OC)cc2)s1 | -129 | 4 | 36* | -2 | -1 | 7 | 2
CCn1c(=O)[nH]c2ccccc2c1=O | 7 | 5 | -6 | -1 | -3 | -3 | ·
CCOC(=O)c1ccc(NC(=S)N2CCN(C(=O)C3CCCO3)CC2)cc1 (stereo not given) | · | · | 29* | · | · | · | 7
CCCCCN=Cc1c(C)[nH]n(-c2nc3ccccc3s2)c1=O | -55 | 6 | 45* | -1 | 48* | 46* | 51*
Clc1ccccc1-c1nnc2sc(-c3ccc4c(c3)OCO4)nn12 | -22 | 8 | 2 | 2 | 2 | 4 | ·
CCc1ccc(NC(=O)C(NS(=O)(=O)c2ccc3c(c2)CCN3C(C)=O)C(C)C)cc1 (stereo not given) | · | · | -4 | · | · | · | ·
CCOC(=O)c1cc(=O)[nH]c2ccccc12 | 16 | 2 | 3 | 1 | 0 | 6 | ·
COc1ccc(/C=C(\NC(=O)c2ccc(C)cc2)C(=O)NCCCN2CCOCC2)cc1OC | · | · | 4 | · | · | · | ·
CCCCCCCCCC[n+]1cccc2c3ccccc3ccc21 | 24 | 48 | 52* | · | 101* | 92* | 36*
COc1ccc(-c2ccnc(-c3ccc(O)cc3)n2)cc1 | 93* | 12 | 69* | 64* | 79* | 59* | 60*
CCN(CC)CCCNC(=O)c1cc2c(=O)n(CC)c3ccccc3c2s1 | · | · | 26* | · | · | · | 11
CCCNc1c(NC(=O)c2ccc3c(c2)OCO3)c(=O)oc2ccccc12 | · | · | -5 | · | · | · | ·
COc1ccc([N+](=O)[O-])cc1Nc1c2ccccc2nc2ccccc12 | · | · | 79* | · | · | · | 72*
SMILES | APP transl inh | MT stabilizer | IEC-6 tox | b-catenin transl | Ba/F3 V617F tox | BaF3 parental | IEC-6 tox confirm
CC(C)c1ccc(N(CC(=O)NC2CCCC2)C(=O)CCC(=O)Nc2ccccn2)cc1 | · | · | -5 | · | · | · | ·
O=C(NCc1ccc2c(c1)OCO2)c1nc(S(=O)(=O)Cc2ccccc2F)ncc1Cl | · | · | 35* | · | · | · | 12
Cc1ccccc1OCCOC(=O)c1c(-c2ccccc2)noc1C | · | · | 54* | · | · | · | 28*
COc1ccc(CC(=O)Nc2ccc(OC)nc2)cc1 | -2 | 5 | -4 | -2 | -3 | 5 | ·
O=[N+]([O-])c1cc(NCCO)c(N2CCCCCC2)c2nonc12 | · | · | 11 | · | · | · | ·
O=c1[nH]c(=O)n([C@H]2C[C@H](O)[C@@H](CO)O2)cc1C(F)(F)F | 59* | 6 | 85* | · | 96* | 88* | 80*
Cc1cc(C)nc(Nc2cccc(C(F)(F)F)c2)n1 | · | · | -15 | · | · | · | ·
COC(=O)c1ccc(C2N=C(c3cccs3)CC(c3ccccc3O)N2)cc1 (stereo not given) | -37 | 5 | -2 | 0 | 0 | 2 | ·
